Published values collected from several papers.
Compare with care: the assays were run in different laboratories.
Target: 5'-AMP-activated protein kinase catalytic subunit alpha-1 (PRKAA1, Homo sapiens, UniProt Q13131)

| Compound | assay | test system | setting | endpoint | result |
| --- | --- | --- | --- | --- | --- |
| Cc1ncc([N+](=O)[O-])n1C(=NO)c1ccccc1C(F)(F)F | enzyme activity, inhibitor |  | 10 µM | inhibition | 7.33% |
| CCc1ccccc1C(=O)Nc1n[nH]c2c(C)c(F)c(C3C(C#N)=C(C)N(C)C(C)=C3C#N)cc12 | cell-free assay, competition with immobilised ligand |  | 1 µM | remaining binding | 7.5% |
| C=CC(=O)Nc1cc(Nc2nccc(Nc3cc(Cl)c(F)cc3C(C)(C)O)n2)c(OC)cc1N1CC[C@@H](N(C)C)C1 | enzyme activity, inhibitor |  | 1 µM | inhibition | -6% |
| CCCCNc1ncc2c(-c3ccc(F)cc3)nn(C[C@H]3CC[C@H](N)CC3)c2n1 | target engagement in cells, inhibitor, chemoproteomics |  | 20 mM | inhibition | 22.8% |
| Nc1cnc(N2CCc3cc(S(=O)(=O)Nc4c(F)cc(Cl)cc4F)cc(N4CCCC4=O)c32)nc1 | cell-free assay, competition with immobilised ligand |  | 1 µM | remaining binding | 100% |
| CCN1CCN(Cc2ccc(NC(=O)c3ccc(C)c(Oc4ccnc5[nH]ccc45)c3)cc2C(F)(F)F)CC1 | target engagement in cells, inhibitor, chemoproteomics | Huh-7 | 1 µM | inhibition | -32.8% |
| FC(F)(F)Oc1cccc(-c2cnc3ccc(-c4ccncc4)nn23)c1 | enzyme activity, inhibitor, radiometric |  | 1 µM | activity vs control | 81% |
| Nc1ncnc2occ(-c3ccc(NC(=O)Nc4cc(C(F)(F)F)ccc4F)cc3)c12 | cell-free assay |  | 20 µM | remaining signal | 5.3% |
| CC(C)(C)c1nc2c(s1)c1nc(N)ncc1c1ccc(NS(=O)(=O)c3c(F)cccc3F)c(F)c12 | enzyme activity, inhibitor, radiometric |  | 1 µM | remaining activity | 81% |
| CN1CC(Oc2cnc(C#N)cc2-c2ccn3nc(NC(=O)C4CC4)cc3c2)C1 | enzyme activity, inhibitor |  | 1 µM | inhibition | 5% |
| O=C(Nc1cccnn1)N1CC(C/C=C/c2cncc(Oc3ccc(C(F)(F)F)cn3)n2)C1 | cell-free assay, competition with immobilised ligand |  | 1 µM | remaining binding | 100% |
| CC(C)(C)c1nc(-c2cccc(NS(=O)(=O)c3c(F)cccc3F)c2F)c(-c2ccnc(N)n2)s1 | enzyme activity, inhibitor, radiometric |  | 1 µM | remaining activity | 49% |
| COc1cccc2c(NCc3ccccc3)nc(-n3c(N)nc4ccccc43)nc12 | target engagement in cells, inhibitor, chemoproteomics |  | 20 mM | inhibition | 8.3% |
| Cc1ccc(C(=O)Nc2ccc(CN3CCN(C)CC3)c(C(F)(F)F)c2)cc1C#Cc1cnc2cccnn12 | enzyme activity |  | 23.5 nM | remaining activity | 73% |
